Measured values taken from ChEMBL document CHEMBL4020842, “Discovery of N1-(4-((7-Cyclopentyl-6-(dimethylcarbamoyl)-7 H-pyrrolo[2,3- d]pyrimidin-2-yl)amino)phenyl)- N8-hydroxyoctanediamide as a Novel Inhibitor Targeting Cyclin-dependent Kinase 4/9 (CDK4/9) and Histone Deacetlyase1 (HDAC1) against Malignant Cancer” (J Med Chem, 2018).
pIC50: −log10 of the molar value. Calls of active or inactive are those of the source. No cut-off for these calls is given here.

What was measured:
[1] = biological target: Aurora kinase B/Inner centromere protein (Homo sapiens, UniProt Q96GD4); test: Inhibition of recombinant human full length C-terminal His6-tagged Aurora B//N-terminal GST-tagged INCENP (821-end residues) expressed in baculovirus infected sf21 cells using AKRRRLSSLRA substrate in presence of [gamma33P]ATP after 10 mins by scintillation counting method
A549 [2] = test: Induction of apoptosis in human A549 cells assessed as late apoptotic cells at 5 uM after 48 hrs by annexin V-FITC/propidium iodide staining based flow cytometry (reference value: 0.88%); type: functional
NCI-H460 = test: Induction of apoptosis in human NCI-H460 cells assessed as early apoptotic cells at 5 uM after 48 hrs by annexin V-FITC/propidium iodide staining based flow cytometry (reference value: 0.11%); type: functional
T47D [3] = test: Induction of apoptosis in human T47D cells assessed as necrotic cells at 1 uM after 48 hrs by annexin V-FITC/propidium iodide staining based flow cytometry (reference value: 0.8%); type: functional
MDA-MB-231 [4] = test: Induction of apoptosis in human MDA-MB-231 cells assessed as late apoptotic cells at 5 uM after 48 hrs by annexin V-FITC/propidium iodide staining based flow cytometry (reference value: 1.53%); type: functional
MDA-MB-231 [5] = test: Induction of apoptosis in human MDA-MB-231 cells assessed as live cells at 10 uM after 48 hrs by annexin V-FITC/propidium iodide staining based flow cytometry (reference value: 98.1%); type: functional
Hep 3B2 [6] = test: Cell cycle arrest in human Hep3B cells assessed as decrease in S-phase at 625 nM after 24 hrs by propidium iodide staining based flow cytometry; type: functional
Method in brief: (§1)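 Cells were exposed for 24 h to a range of concentrations (625 nM, 2.5 and 10 µM), with DMSO vehicle as control. They were then stained with propidium iodide and analysed by flow cytometry to obtain the percentages of cells in G0/G1, S and G2 phases.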

T47D [7] = test: Cell cycle arrest in human T47D cells assessed as accumulation at G0/G1 phase at 625 nM after 24 hrs by propidium iodide staining based flow cytometry; type: functional; method in brief: as §1
[8] = biological target: CDK4/Cyclin D3 (Homo sapiens) (UniProt P11802+P30281); test: Inhibition of recombinant human full length N-terminal GST-tagged CDK4/Cyclin-D3 co-expressed in baculovirus infected sf21 cells at 1 uM using Rb substrate in presence of [gamma33P]ATP after 10 mins by scintillation counting method relative to control
CDK9/cyclin T1 = CDK9/cyclin T1 (Homo sapiens, UniProt P50750); test: Inhibition of recombinant human full length C-terminal 6His-tagged CDK9/Cyclin-T1 co-expressed in baculovirus infected sf21 cells using PDKtide substrate in presence of [gamma33P]ATP after 10 mins by scintillation counting method
A549 [9] = test: Induction of apoptosis in human A549 cells assessed as live cells at 10 uM after 48 hrs by annexin V-FITC/propidium iodide staining based flow cytometry (reference value: 92.7%); type: functional
MDA-MB-231 [10] = test: Cytotoxicity against human MDA-MB-231 cells assessed as reduction in cell viability after 72 hrs by CCK8 assay; type: functional, cell-based; details: MDA-MB-231, 72 h
4T1 [11] = test: Cytotoxicity against mouse 4T1 cells assessed as reduction in cell viability after 72 hrs by CCK8 assay; type: functional, cell-based; details: 4T1, 72 h
HepG2 [12] = test: Induction of apoptosis in human HepG2 cells assessed as early apoptotic cells at 10 uM after 48 hrs by annexin V-FITC/propidium iodide staining based flow cytometry (reference value: 0.3%); type: functional
HepG2 [13] = test: Induction of apoptosis in human HepG2 cells assessed as late apoptotic cells at 10 uM after 48 hrs by annexin V-FITC/propidium iodide staining based flow cytometry (reference value: 0.64%); type: functional
Hep 3B2 [14] = test: Induction of apoptosis in human Hep3B cells assessed as necrotic cells at 10 uM after 48 hrs by annexin V-FITC/propidium iodide staining based flow cytometry (reference value: 4.97%); type: functional
Hep 3B2 [15] = test: Induction of apoptosis in human Hep3B cells assessed as early apoptotic cells at 1 uM after 48 hrs by annexin V-FITC/propidium iodide staining based flow cytometry (reference value: 1.91%); type: functional
Hep 3B2 [16] = test: Induction of apoptosis in human Hep3B cells assessed as late apoptotic cells at 1 uM after 48 hrs by annexin V-FITC/propidium iodide staining based flow cytometry (reference value: 5.25%); type: functional
Hep 3B2 [17] = test: Induction of apoptosis in human Hep3B cells assessed as early apoptotic cells at 5 uM after 48 hrs by annexin V-FITC/propidium iodide staining based flow cytometry (reference value: 1.91%); type: functional
MDA-MB-231 [18] = test: Induction of apoptosis in human MDA-MB-231 cells after 48 hrs by annexin V-FITC/propidium iodide staining based flow cytometry; type: functional, cell-based
MDA-MB-231 [19] = test: Downregulation of CDK4 protein expression in human MDA-MB-231 cells after 48 hrs by Western blot method; type: functional, cell-based
Method in brief: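 Treated cells were lysed and CDK4 and cyclin D1 protein levels were assessed by Western blot.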

CDK4/CDK9 (Homo sapiens) = CDK4/CDK9 (Homo sapiens) (UniProt P11802+P50750); test: Inhibition of CDK4/CDK9 in human Hep3B cells assessed as reduction in Rb phosphorylation at Ser807/811 residues at 1 uM after 48 hrs by Western blot method; type: cell-based
Histone deacetylase 1 [20] = biological target: T1, Histone deacetylase 1 (Homo sapiens, UniProt Q13547); test: Inhibition of HDAC1 in human HepG2 cells assessed as increase in acetylated-histone H3 level at 1 to 5 uM after 48 hrs by Western blot method; type: cell-based
Histone deacetylase 1 [21] = biological target: T1, Histone deacetylase 1; test: Inhibition of HDAC1 in human A549 cells assessed as increase in p53 phosphorylation at Ser15 residue at 1 to 5 uM after 48 hrs by Western blot method; type: cell-based
Histone deacetylase 1 [22] = biological target: T1, Histone deacetylase 1; test: Inhibition of HDAC1 in human Hep3B cells assessed as increase in p53 phosphorylation at Ser15 residue at 1 to 5 uM after 48 hrs by Western blot method; type: cell-based
[23] = AUC (0 to infinity) in Sprague-Dawley rat at 20 mg/kg, ip administered as single dose by HPLC analysis; type: ADME, organism-based; set-up: dose 20 mg/kg, time infinity, route intraperitoneal; details: in vivo
[24] = MRT (0 to infinity) in Sprague-Dawley rat at 20 mg/kg, ip administered as single dose by HPLC analysis; type: ADME, organism-based; details: in vivo
Mus musculus = test: Toxicity in Balb/c mouse assessed as overt signs of toxicity at 45 to 130 mg/kg, ip for 16 consecutive days; type: organism-based; details: in vivo
4T1 [25] = test: Antitumor activity against mouse Fluc-labeled 4T1 cells implanted in Balb/c mouse assessed as tumor growth inhibition at 90 mg/kg, ip administered daily for 18 days measured after 8 to 25 days by bioluminescence assay relative to control; type: functional; details: 4T1, ip, read-out: TGI
Method in brief: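 Luciferase (Fluc) reporter introduced into 4T1 cells by lentiviral transduction. Cells implanted orthotopically into mammary fat pads of female BALB/c mice aged 6–8 weeks. Once tumours averaged 100 mm3, dosing was daily by IP injection. Bioluminescence imaging was done at days 8 and 25 to reflect viable tumour cell number. Tumour weight was recorded at study end.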

T1 sequence (Q13547 whole entry): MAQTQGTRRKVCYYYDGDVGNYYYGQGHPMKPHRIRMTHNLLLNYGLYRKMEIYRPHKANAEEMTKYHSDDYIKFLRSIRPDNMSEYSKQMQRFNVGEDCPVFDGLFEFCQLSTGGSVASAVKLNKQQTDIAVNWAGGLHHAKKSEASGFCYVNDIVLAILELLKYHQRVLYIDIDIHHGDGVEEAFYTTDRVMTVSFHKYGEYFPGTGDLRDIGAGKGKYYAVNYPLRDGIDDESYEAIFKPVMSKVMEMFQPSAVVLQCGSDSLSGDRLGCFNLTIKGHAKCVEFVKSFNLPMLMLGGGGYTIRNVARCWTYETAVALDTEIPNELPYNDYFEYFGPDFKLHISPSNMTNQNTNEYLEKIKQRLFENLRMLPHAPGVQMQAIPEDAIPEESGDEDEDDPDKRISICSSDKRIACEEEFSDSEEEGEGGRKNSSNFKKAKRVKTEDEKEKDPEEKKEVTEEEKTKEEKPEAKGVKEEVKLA
Aurora kinase B/Inner centromere protein, sequence (Q96GD4 whole entry): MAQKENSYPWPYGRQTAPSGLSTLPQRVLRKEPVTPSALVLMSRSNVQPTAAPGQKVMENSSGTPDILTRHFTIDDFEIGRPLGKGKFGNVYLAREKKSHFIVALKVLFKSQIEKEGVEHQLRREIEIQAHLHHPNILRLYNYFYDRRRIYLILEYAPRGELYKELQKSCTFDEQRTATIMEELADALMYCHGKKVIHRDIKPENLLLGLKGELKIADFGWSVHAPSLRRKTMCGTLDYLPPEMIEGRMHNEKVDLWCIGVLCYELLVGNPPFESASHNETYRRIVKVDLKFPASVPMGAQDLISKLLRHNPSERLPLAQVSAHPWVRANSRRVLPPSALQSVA
Aurora kinase B/Inner centromere protein, sequence (Q9NQS7 whole entry, further chain): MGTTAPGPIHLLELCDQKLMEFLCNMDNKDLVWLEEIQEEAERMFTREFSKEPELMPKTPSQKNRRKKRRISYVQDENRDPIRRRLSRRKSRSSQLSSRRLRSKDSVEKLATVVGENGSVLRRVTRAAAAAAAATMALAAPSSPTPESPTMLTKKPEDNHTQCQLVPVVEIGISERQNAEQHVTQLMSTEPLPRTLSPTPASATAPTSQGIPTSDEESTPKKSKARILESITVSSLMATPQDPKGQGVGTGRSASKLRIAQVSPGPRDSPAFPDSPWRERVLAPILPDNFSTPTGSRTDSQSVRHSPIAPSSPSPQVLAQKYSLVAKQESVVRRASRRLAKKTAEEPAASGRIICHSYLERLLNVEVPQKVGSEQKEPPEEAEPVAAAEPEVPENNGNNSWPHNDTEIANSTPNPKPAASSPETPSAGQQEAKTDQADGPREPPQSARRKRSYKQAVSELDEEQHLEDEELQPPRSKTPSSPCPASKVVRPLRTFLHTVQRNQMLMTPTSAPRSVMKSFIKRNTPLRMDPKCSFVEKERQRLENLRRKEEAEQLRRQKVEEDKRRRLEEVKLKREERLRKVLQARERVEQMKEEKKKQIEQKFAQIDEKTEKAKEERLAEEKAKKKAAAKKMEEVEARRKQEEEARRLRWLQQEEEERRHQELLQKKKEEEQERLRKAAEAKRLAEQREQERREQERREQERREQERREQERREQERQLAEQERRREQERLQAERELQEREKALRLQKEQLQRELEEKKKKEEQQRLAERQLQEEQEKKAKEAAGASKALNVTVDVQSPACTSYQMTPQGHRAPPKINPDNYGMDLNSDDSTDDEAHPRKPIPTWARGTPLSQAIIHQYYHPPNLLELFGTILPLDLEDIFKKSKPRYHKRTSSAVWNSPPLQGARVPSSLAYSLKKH
CDK9/cyclin T1, sequence (O60563 whole entry): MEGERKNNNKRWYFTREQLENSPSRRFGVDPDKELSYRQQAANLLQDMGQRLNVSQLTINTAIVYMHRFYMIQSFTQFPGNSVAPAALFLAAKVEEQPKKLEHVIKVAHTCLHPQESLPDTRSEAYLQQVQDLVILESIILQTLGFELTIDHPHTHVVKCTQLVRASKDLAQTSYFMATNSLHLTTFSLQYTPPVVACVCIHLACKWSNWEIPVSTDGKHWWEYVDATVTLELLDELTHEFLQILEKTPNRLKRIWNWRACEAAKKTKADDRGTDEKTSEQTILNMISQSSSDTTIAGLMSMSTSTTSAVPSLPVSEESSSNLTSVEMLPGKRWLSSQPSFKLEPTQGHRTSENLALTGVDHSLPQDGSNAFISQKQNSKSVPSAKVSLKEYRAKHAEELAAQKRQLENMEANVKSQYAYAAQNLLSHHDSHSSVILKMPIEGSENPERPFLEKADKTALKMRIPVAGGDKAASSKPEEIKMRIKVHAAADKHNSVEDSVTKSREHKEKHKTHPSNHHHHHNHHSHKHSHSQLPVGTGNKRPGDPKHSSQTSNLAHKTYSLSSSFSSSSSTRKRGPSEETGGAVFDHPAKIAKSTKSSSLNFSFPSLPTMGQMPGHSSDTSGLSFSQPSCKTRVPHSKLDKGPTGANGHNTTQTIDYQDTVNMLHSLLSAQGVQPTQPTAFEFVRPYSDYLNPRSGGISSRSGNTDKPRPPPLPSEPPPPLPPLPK
CDK9/cyclin T1, sequence (P50750 whole entry): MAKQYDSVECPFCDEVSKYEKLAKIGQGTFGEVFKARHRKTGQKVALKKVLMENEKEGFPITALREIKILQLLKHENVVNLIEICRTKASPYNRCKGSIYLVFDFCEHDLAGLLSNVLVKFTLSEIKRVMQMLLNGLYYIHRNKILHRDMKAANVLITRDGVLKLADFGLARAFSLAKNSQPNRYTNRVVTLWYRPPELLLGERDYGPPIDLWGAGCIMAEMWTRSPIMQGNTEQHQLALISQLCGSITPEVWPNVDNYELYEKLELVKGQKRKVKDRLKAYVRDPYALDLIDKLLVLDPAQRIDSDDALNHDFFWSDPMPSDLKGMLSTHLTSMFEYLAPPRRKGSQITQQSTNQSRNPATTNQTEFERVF
CDK4/CDK9 (Homo sapiens), sequence (P11802 whole entry, looked up): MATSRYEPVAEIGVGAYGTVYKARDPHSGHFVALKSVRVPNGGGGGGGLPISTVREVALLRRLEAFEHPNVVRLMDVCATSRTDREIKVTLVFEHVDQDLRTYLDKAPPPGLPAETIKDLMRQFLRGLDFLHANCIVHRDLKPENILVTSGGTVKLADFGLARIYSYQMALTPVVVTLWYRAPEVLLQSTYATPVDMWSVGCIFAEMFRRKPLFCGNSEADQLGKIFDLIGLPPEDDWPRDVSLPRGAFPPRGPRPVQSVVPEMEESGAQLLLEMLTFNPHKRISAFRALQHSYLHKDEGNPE
CDK4/CDK9 (Homo sapiens), sequence (P50750 whole entry, looked up): as the sequence (P50750 whole entry) above

SMILES: CN(C)C(=O)c1cc2cnc(Nc3ccc(NC(=O)CCCCCCC(=O)NO)cc3)nc2n1C1CCCC1
- pIC50 [1]: 7.72
- Activity (A549 [2]): 13%
- Activity (NCI-H460): 1.82%
- Activity (T47D [3]): 6.7%
- Activity (MDA-MB-231 [4]): 5.76%
- Activity (MDA-MB-231 [5]): 87.1%
- Activity (Hep 3B2 [6]): Active
- Activity (T47D [7]): Active
- inhibition [8]: 101%
- pIC50 (CDK9/cyclin T1): 8.05
- Activity (A549 [9]): 59.8%
- pIC50 (MDA-MB-231 [10]): 5.73
- pIC50 (4T1 [11]): 5.95
- Activity (HepG2 [12]): 9.32%
- Activity (HepG2 [13]): 11.7%
- Activity (Hep 3B2 [14]): 3.02%
- Activity (Hep 3B2 [15]): 3.82%
- Activity (Hep 3B2 [16]): 7.09%
- Activity (Hep 3B2 [17]): 6.52%
- Activity (MDA-MB-231 [18]): Dose-dependent effect
- Activity (MDA-MB-231 [19]): Dose-dependent effect
- inhibition (CDK4/CDK9 (Homo sapiens)): Active
- inhibition (Histone deacetylase 1 [20]): Active
- inhibition (Histone deacetylase 1 [21]): Active
- inhibition (Histone deacetylase 1 [22]): Active
- AUC(0-inf) [23]: 2130 ng·h/mL
- MRT inf [24]: 13.8 h
- Activity (Mus musculus): Non-Toxic
- inhibition in vivo at 90 mg/kg (4T1 [25]): 78.4%
